Source: ChEMBL document CHEMBL2434899, “Peripherally selective diphenyl purine antagonist of the CB1 receptor” (J Med Chem, 2013)
One block for each molecule: values may come before it. Calls of active or inactive are those of the source.

How the values were obtained:
Cannabinoid receptor 1 [1] = target: T1, Cannabinoid receptor 1 (Homo sapiens, UniProt P21554); experiment: Antagonist activity at human CB1 receptor expressed in CHO-K1 cells by intracellular Ca2+ mobilization assay in presence of CP55940; format: functional, cell-based
Outline: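 CHO-K1 cells co-expressing human CB1 and Gαq16; intracellular calcium flux read with fluorescent dye on a 96-well plate reader. Rightward shift of the CP55940 concentration-response curve gives Ke = [ligand]/(DR−1), DR being the CP55940 EC50 ratio with versus without test agent. Averages of 3–6 measurements.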

Homo sapiens = species on record: Homo sapiens; experiment: Selectivity ratio of Ki for CB2 receptor (unknown origin) to Ki for human CB1 receptor
Cannabinoid receptor 2 = Cannabinoid receptor 2 (Homo sapiens, UniProt P34972); experiment: Displacement of [3H]CP55940 from CB2 receptor (unknown origin) expressed in CHO-K1 cells; format: cell-based
Cannabinoid receptor 1 [2] = target: T1, Cannabinoid receptor 1; experiment: Displacement of [3H]CP55940 from human CB1 receptor expressed in CHO-K1 cells; format: cell-based
Mus musculus [3] = experiment: Antagonist activity at CB1 receptor in ICR mouse assessed as catelepsy at 10 mg/kg, po after 30 mins; format: functional, organism-based; design: dose 10 mg/kg
Outline: (§1)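 Adult ICR mice given vehicle or 10 mg/kg oral gavage, then vehicle or 30 mg/kg Δ9-THC i.v. by tail vein 30 min later. Rectal temperature was taken before injection and at 30 min after it, reported as change (°C). At 40 min, time motionless on an elevated ring over 5 min was recorded as % immobility. 5–6 mice per group; factorial ANOVA with Tukey post hoc.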

Mus musculus [4] = experiment: Antagonist activity at CB1 receptor in ICR mouse assessed as rectal temperature at 10 mg/kg, po after 30 mins relative to control; format: functional, organism-based; design: dose 10 mg/kg; outline: as §1
Mus musculus [5] = experiment: Antagonist activity at CB1 receptor in ICR mouse assessed as latency period at 10 mg/kg, po after 30 mins by warm water tail withdrawal assay; format: functional, organism-based; design: dose 10 mg/kg
Outline: (§2)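 ICR mice had baseline tail-withdrawal latency measured in a 55 °C water bath, then received oral vehicle or 10 mg/kg by gavage, followed 30 min later by i.v. vehicle or 30 mg/kg Δ9-THC. Latency was retested 20 min post-injection with a 10 s cutoff, expressed as %MPE = [(test−control)/(10−control)]×100. 5–6 mice per group; factorial ANOVA with Tukey post hoc.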

Mus musculus [6] = experiment: Antagonist activity at CB1 receptor in ICR mouse assessed as suppression of spontaneous activity at 10 mg/kg, po after 30 mins; format: functional, organism-based; design: dose 10 mg/kg
Outline: (§3)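 ICR mice were gavaged with vehicle or 10 mg/kg, then injected i.v. in the tail vein 30 min later with vehicle or 30 mg/kg Δ9-THC. After 5 min each mouse was placed in an activity chamber for 10 min; horizontal movement was counted as total infrared photobeam interruptions. 5–6 mice per group; factorial ANOVA with Tukey post hoc.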

Mus musculus [7] = experiment: Reversal of delta9-THC-mediated suppression of catelepsy in ICR mouse at 10 mg/kg, po administered 30 mins prior to delta9-THC challenge measured after 40 mins; format: functional, organism-based; design: dose 10 mg/kg; outline: as §1
Mus musculus [8] = experiment: Reversal of delta9-THC-mediated suppression of hypothermia in ICR mouse assessed as rectal temperature at 10 mg/kg, po administered 30 mins prior to delta9-THC challenge measured after 30 mins relative to control; format: functional, organism-based; design: dose 10 mg/kg; outline: as §1
Mus musculus [9] = experiment: Reversal of delta9-THC-mediated suppression of antinociceptive activity in ICR mouse assessed as latency period at 10 mg/kg, po administered 30 mins prior to delta9-THC challenge measured after 20 mins by warm water tail withdrawal assay; format: functional, organism-based; design: dose 10 mg/kg; outline: as §2
Mus musculus [10] = experiment: Reversal of delta9-THC-mediated suppression of spontaneous activity in ICR mouse at 10 mg/kg, po administered 30 mins prior to delta9-THC challenge measured after 5 mins; format: functional, organism-based; design: dose 10 mg/kg; outline: as §3
Nucleic Acid [11] = experiment: Ratio of drug uptake from brain to plasma in Sprague-Dawley rat at 10 mg/kg, po after 24 hrs by LC-MS analysis; format: ADME, organism-based; design: dose 10 mg/kg, route oral
Outline: (§4)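 Male Sprague Dawley rats, 9 weeks old, given 10 mg/kg orally by gavage in corn oil; 3 rats per time point. Un-perfused brain and plasma taken at 1, 2, 4, 8 and 24 h. Plasma, or brain homogenized in ethanol:water, was precipitated with acetonitrile, centrifuged 9000 g for 5 min and analysed by LC-MS/MS (MRM, C18 column).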

Nucleic Acid [12] = experiment: Ratio of drug uptake from brain to plasma in Sprague-Dawley rat at 10 mg/kg, po after 8 hrs by LC-MS analysis; format: ADME, organism-based; design: dose 10 mg/kg, route oral; outline: as §4
Nucleic Acid [13] = experiment: Ratio of drug uptake from brain to plasma in Sprague-Dawley rat at 10 mg/kg, po after 2 hrs by LC-MS analysis; format: ADME, organism-based; design: dose 10 mg/kg, route oral; outline: as §4
Nucleic Acid [14] = experiment: Ratio of drug uptake from brain to plasma in Sprague-Dawley rat at 10 mg/kg, po after 4 hrs by LC-MS analysis; format: ADME, organism-based; design: dose 10 mg/kg, route oral; outline: as §4
[15] = Drug uptake in brain of Sprague-Dawley rat at 10 mg/kg, po after 24 hrs by LC-MS analysis; format: ADME, organism-based; design: dose 10 mg/kg, route oral; settings: read-out: Drug uptake; outline: as §4
[16] = Drug uptake in brain of Sprague-Dawley rat at 10 mg/kg, po after 8 hrs by LC-MS analysis; format: ADME, organism-based; design: dose 10 mg/kg, route oral; settings: read-out: Drug uptake; outline: as §4
[17] = Drug uptake in brain of Sprague-Dawley rat at 10 mg/kg, po after 4 hrs by LC-MS analysis; format: ADME, organism-based; design: dose 10 mg/kg, route oral; settings: read-out: Drug uptake; outline: as §4
[18] = Drug uptake in brain of Sprague-Dawley rat at 10 mg/kg, po after 2 hrs by LC-MS analysis; format: ADME, organism-based; design: dose 10 mg/kg, route oral; settings: read-out: Drug uptake; outline: as §4
[19] = Drug uptake in brain of Sprague-Dawley rat at 10 mg/kg, po after 1 hr by LC-MS analysis; format: ADME, organism-based; design: dose 10 mg/kg, route oral; settings: read-out: Drug uptake; outline: as §4
Nucleic Acid [20] = experiment: Ratio of drug uptake from brain to plasma in Sprague-Dawley rat at 10 mg/kg, po after 1 hr by LC-MS analysis; format: ADME, organism-based; design: dose 10 mg/kg, route oral; outline: as §4
[21] = Plasma concentration in Sprague-Dawley rat at 10 mg/kg, po after 8 hrs by LC-MS analysis; format: ADME, organism-based; design: dose 10 mg/kg, route oral; outline: as §4
[22] = Plasma concentration in Sprague-Dawley rat at 10 mg/kg, po after 4 hrs by LC-MS analysis; format: ADME, organism-based; design: dose 10 mg/kg, route oral; outline: as §4
[23] = Plasma concentration in Sprague-Dawley rat at 10 mg/kg, po after 2 hrs by LC-MS analysis; format: ADME, organism-based; design: dose 10 mg/kg, route oral; outline: as §4
[24] = Plasma concentration in Sprague-Dawley rat at 10 mg/kg, po after 1 hr by LC-MS analysis; format: ADME, organism-based; design: dose 10 mg/kg, route oral; outline: as §4
[25] = Plasma concentration in Sprague-Dawley rat at 10 mg/kg, po after 24 hrs by LC-MS analysis; format: ADME, organism-based; design: dose 10 mg/kg, route oral; outline: as §4

T1 sequence (P21554 whole entry): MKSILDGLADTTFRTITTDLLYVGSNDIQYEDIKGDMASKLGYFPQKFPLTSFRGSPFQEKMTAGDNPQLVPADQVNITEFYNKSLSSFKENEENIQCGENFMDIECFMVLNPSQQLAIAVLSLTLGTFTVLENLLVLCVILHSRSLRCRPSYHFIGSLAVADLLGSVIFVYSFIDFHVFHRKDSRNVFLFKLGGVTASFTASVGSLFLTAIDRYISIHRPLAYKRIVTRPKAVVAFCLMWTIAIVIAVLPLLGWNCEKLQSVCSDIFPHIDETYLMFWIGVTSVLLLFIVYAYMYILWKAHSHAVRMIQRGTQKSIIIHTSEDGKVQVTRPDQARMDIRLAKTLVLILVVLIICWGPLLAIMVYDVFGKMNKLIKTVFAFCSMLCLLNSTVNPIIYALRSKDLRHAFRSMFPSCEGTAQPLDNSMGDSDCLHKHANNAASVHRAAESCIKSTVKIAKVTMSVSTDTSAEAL
Cannabinoid receptor 2, sequence (P34972 whole entry): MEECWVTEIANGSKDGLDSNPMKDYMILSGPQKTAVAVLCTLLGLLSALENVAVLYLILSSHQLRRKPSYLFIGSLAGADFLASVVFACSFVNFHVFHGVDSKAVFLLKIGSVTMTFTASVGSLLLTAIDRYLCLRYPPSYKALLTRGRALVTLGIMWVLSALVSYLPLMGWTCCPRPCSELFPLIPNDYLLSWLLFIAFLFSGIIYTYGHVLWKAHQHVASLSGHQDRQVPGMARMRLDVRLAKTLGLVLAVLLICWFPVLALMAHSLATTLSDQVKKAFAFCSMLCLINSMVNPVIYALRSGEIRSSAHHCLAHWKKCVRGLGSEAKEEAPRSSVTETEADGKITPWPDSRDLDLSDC

SMILES: O=S(=O)(NC1CCN(c2ncnc3c2nc(-c2ccccc2Cl)n3-c2ccc(Cl)cc2)CC1)C(F)(F)F
- Ratio Ki (Homo sapiens): 738
- Ki (Cannabinoid receptor 2): 4500 nM
- Ki (Cannabinoid receptor 1 [2]): 6.1 nM
- Ke (Cannabinoid receptor 1 [1]): 1.05 nM

SMILES: O=C(CC1CCCCC1)NC1CCN(c2ncnc3c2nc(-c2ccccc2Cl)n3-c2ccc(Cl)cc2)CC1
- Ki (Cannabinoid receptor 2): 2360 nM
- Ki (Cannabinoid receptor 1 [2]): 1.93 nM
- Ke (Cannabinoid receptor 1 [1]): 2.1 nM

SMILES: O=C(NC1CCN(c2ncnc3c2nc(-c2ccccc2Cl)n3-c2ccc(Cl)cc2)CC1)C1CCCCC1
- Ratio Ki (Homo sapiens): 249
- Ki (Cannabinoid receptor 2): 835 nM
- Ki (Cannabinoid receptor 1 [2]): 3.35 nM
- Ke (Cannabinoid receptor 1 [1]): 3.3 nM

SMILES: O=C(CC1CCCC1)NC1CCN(c2ncnc3c2nc(-c2ccccc2Cl)n3-c2ccc(Cl)cc2)CC1
- Ratio Ki (Homo sapiens): 282
- Ki (Cannabinoid receptor 2): 569 nM
- Ki (Cannabinoid receptor 1 [2]): 2.02 nM
- Ke (Cannabinoid receptor 1 [1]): 2.9 nM

SMILES: O=C(CCN1CCCCC1)NC1CCN(c2ncnc3c2nc(-c2ccccc2Cl)n3-c2ccc(Cl)cc2)CC1
- Ke (Cannabinoid receptor 1 [1]): 789 nM

SMILES: O=C(NC1CCN(c2ncnc3c2nc(-c2ccccc2Cl)n3-c2ccc(Cl)cc2)CC1)Oc1ccccc1
- Ki (Cannabinoid receptor 2): 10600 nM
- Ki (Cannabinoid receptor 1 [2]): 2.55 nM

SMILES: CN(C)CC(=O)NC1CCN(c2ncnc3c2nc(-c2ccccc2Cl)n3-c2ccc(Cl)cc2)CC1
- Ke (Cannabinoid receptor 1 [1]): 140 nM

SMILES: CCOC(=O)NC1CCN(c2ncnc3c2nc(-c2ccccc2Cl)n3-c2ccc(Cl)cc2)CC1
- Ratio Ki (Homo sapiens): 119
- Ki (Cannabinoid receptor 2): 426 nM
- Ki (Cannabinoid receptor 1 [2]): 3.57 nM
- Ke (Cannabinoid receptor 1 [1]): 2.3 nM

SMILES: CC(C)CC(=O)NC1CCN(c2ncnc3c2nc(-c2ccccc2Cl)n3-c2ccc(Cl)cc2)CC1
- Ratio Ki (Homo sapiens): 22
- Ki (Cannabinoid receptor 2): 89.5 nM
- Ki (Cannabinoid receptor 1 [2]): 4.01 nM
- Ke (Cannabinoid receptor 1 [1]): 5.4 nM

More lines, main results first:

- Ke (Cannabinoid receptor 1 [1]): 2770 nM
SMILES: NS(=O)(=O)NC1CCN(c2ncnc3c2nc(-c2ccccc2Cl)n3-c2ccc(Cl)cc2)CC1

- Ke (Cannabinoid receptor 1 [1]): 17 nM
SMILES: COC(=O)NC1CCN(c2ncnc3c2nc(-c2ccccc2Cl)n3-c2ccc(Cl)cc2)CC1

- Ratio Ki (Homo sapiens): 39
- Ki (Cannabinoid receptor 2): 60.2 nM
- Ki (Cannabinoid receptor 1 [2]): 1.54 nM
- Ke (Cannabinoid receptor 1 [1]): 0.89 nM
SMILES: O=C(NC1CCN(c2ncnc3c2nc(-c2ccccc2Cl)n3-c2ccc(Cl)cc2)CC1)C1CCCC1

- Ratio Ki (Homo sapiens): 81
- Ki (Cannabinoid receptor 2): 215 nM
- Ki (Cannabinoid receptor 1 [2]): 2.67 nM
- Ke (Cannabinoid receptor 1 [1]): 7.4 nM
SMILES: CC(C)CCC(=O)NC1CCN(c2ncnc3c2nc(-c2ccccc2Cl)n3-c2ccc(Cl)cc2)CC1

- BPR (Nucleic Acid [11]): 0.01
- BPR (Nucleic Acid [12]): 0.03
- BPR (Nucleic Acid [13]): 0.04
- BPR (Nucleic Acid [14]): 0.07
- concentration at 24 h [15]: 5.35 ng/mL
- concentration at 8 h [16]: 62.5 ng/mL
- concentration at 4 h [17]: 103 ng/mL
- concentration at 2 h [18]: 71.5 ng/mL
- concentration at 1 h [19]: 24.3 ng/mL
- BPR (Nucleic Acid [20]): 0.03
- concentration at 8 h [21]: 1960 ng/mL
- concentration at 4 h [22]: 1560 ng/mL
- concentration at 2 h [23]: 1750 ng/mL
- concentration at 1 h [24]: 730 ng/mL
- Ratio Ki (Homo sapiens): 54
- Ki (Cannabinoid receptor 2): 1050 nM
- Ki (Cannabinoid receptor 1 [2]): 19.5 nM
- concentration at 24 h [25]: 438 ng/mL
- Ke (Cannabinoid receptor 1 [1]): 4.9 nM
SMILES: CCCCC(=O)NC1CCN(c2ncnc3c2nc(-c2ccccc2Cl)n3-c2ccc(Cl)cc2)CC1
- Activity (Mus musculus [3]): inactive
- Activity (Mus musculus [4]): inactive
- Activity (Mus musculus [5]): inactive
- Activity (Mus musculus [6]): inactive
- Activity (Mus musculus [7]): inactive
- Activity (Mus musculus [8]): inactive
- Activity (Mus musculus [9]): inactive
- Activity (Mus musculus [10]): inactive
